In ChEMBL document CHEMBL1137942, “Design, synthesis, and biological activity of novel, potent, and selective (benzoylaminomethyl)thiophene sulfonamide inhibitors of c-Jun-N-terminal kinase” (J Med Chem, 2004):

Columns and labels:
[1] = biological target: Dual specificity mitogen-activated protein kinase kinase 6 (Homo sapiens) (UniProt P52564); experiment: Percentage activity of human MKK6 in the presence of 10 uM of compound and 10 uM of ATP in comparison with control
[2] = biological target: Serine/threonine-protein kinase Chk2 (Homo sapiens) (UniProt O96017); experiment: Percentage activity of human CHK2 in the presence of 10 uM of compound and 10 uM of ATP in comparison with control
[3] = biological target: 3-phosphoinositide-dependent protein kinase 1 (Homo sapiens) (UniProt O15530); experiment: Percentage activity of human PDK1 in the presence of 10 uM of compound and 10 uM of ATP in comparison with control
[4] = biological target: Inhibitor of nuclear factor kappa-B kinase subunit alpha (Homo sapiens) (UniProt O15111); experiment: Percentage activity of human IKK alpha in the presence of 10 uM of compound and 10 uM of ATP in comparison with control
[5] = biological target: Ribosomal protein S6 kinase alpha-5 (Homo sapiens) (UniProt O75582); experiment: Percentage activity of human MSK1 in the presence of 10 uM of compound and 10 uM of ATP in comparison with control
[6] = biological target: Protein kinase C epsilon type (Homo sapiens) (UniProt Q02156); experiment: Percentage activity of human PKC epsilon in the presence of 10 uM of compound and 10 uM of ATP in comparison with control
[7] = biological target: Tyrosine-protein kinase SYK (Homo sapiens) (UniProt P43405); experiment: Percentage activity of human Syk in the presence of 10 uM of compound and 10 uM of ATP in comparison with control
[8] = biological target: Mitogen-activated protein kinase 13 (Homo sapiens) (UniProt O15264); experiment: Percentage activity of human SAPK4 in the presence of 10 uM of compound and 10 uM of ATP in comparison with control
[9] = biological target: MAP kinase-activated protein kinase 5 (Homo sapiens) (UniProt Q8IW41); experiment: Percentage activity of human PRAK in the presence of 10 uM of compound and 10 uM of ATP in comparison with control
[10] = biological target: Mitogen-activated protein kinase 9 (Homo sapiens, UniProt P45984); experiment: Inhibition of human JNK2
Outline: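 Radiometric SPA kinase assay: 0.5 µg recombinant preactivated GST-JNK2, 1 µg biotinylated GST-c-Jun, and 2 µM [33P]γ-ATP (2 nCi/µL). Buffer was 50 mM Tris-HCl pH 8.0, 10 mM MgCl2, 1 mM DTT and 100 µM NaVO4, with or without inhibitor, 120 min at rt. Stopped with streptavidin SPA beads, 5 mM EDTA, 0.1% Triton X-100 and 50 µM ATP in PBS; 60 min. Beads were centrifuged, washed, and counted by scintillation.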

[11] = biological target: Protein kinase C eta type (Homo sapiens) (UniProt P24723); experiment: Percentage activity of human PKC eta in the presence of 10 uM of compound and 10 uM of ATP in comparison with control
[12] = biological target: Cyclin-dependent kinase 2/cyclin E (Homo sapiens) (UniProt P24864+P24941+O96020); experiment: Percentage activity of human CDK2 (with cyclin E) in the presence of 10 uM of compound and 10 uM of ATP in comparison with control; type: protein-complex assay
[13] = biological target: Fibroblast growth factor receptor 3 (Homo sapiens) (UniProt P22607); experiment: Percentage activity of human FGFR3 in the presence of 10 uM of compound and 10 uM of ATP in comparison with control
[14] = biological target: Cyclin-dependent kinase 1/cyclin B (Homo sapiens) (UniProt P06493+P14635+Q8WWL7+O95067); experiment: Percentage activity of human CDK1 (with cyclin B) in the presence of 10 uM of compound and 10 uM of ATP in comparison with control; type: protein-complex assay
[15] = biological target: Tyrosine-protein kinase ZAP-70 (Homo sapiens) (UniProt P43403); experiment: Percentage activity of human ZAP-70 in the presence of 10 uM of compound and 10 uM of ATP in comparison with control
[16] = biological target: Platelet-derived growth factor receptor (Homo sapiens) (UniProt P09619+P16234); experiment: Percentage activity of human PDGFR alpha in the presence of 10 uM of compound and 10 uM of ATP in comparison with control; type: protein-complex assay
[17] = biological target: Cyclin-dependent kinase 5/CDK5 activator 1 (Homo sapiens) (UniProt Q00535+Q15078); experiment: Percentage activity of human CDK5 (with […]) in the presence of 10 uM of compound and 10 uM of ATP in comparison with control; type: protein-complex assay
[18] = biological target: Tyrosine-protein kinase Yes (Homo sapiens) (UniProt P07947); experiment: Percentage activity of human Yes in the presence of 10 uM of compound and 10 uM of ATP in comparison with control
[19] = biological target: Tyrosine-protein kinase Fes/Fps (Homo sapiens) (UniProt P07332); experiment: Percentage activity of human Fes in the presence of 10 uM of compound and 10 uM of ATP in comparison with control
[20] = biological target: Inhibitor of nuclear factor kappa-B kinase subunit beta (Homo sapiens) (UniProt O14920); experiment: Percentage activity of human IKK beta in the presence of 10uM of compound and 10uM of ATP in comparison with control
[21] = system: SCG; experiment: Cell activity of JNK inhibitors in neuronal apoptosis assay in SCG cells, percentage rescued neurons at 10 uM compound concentration after 24 hours; type: functional, Rattus norvegicus
[22] = system: SCG; experiment: Cell activity of JNK inhibitors in neuronal apoptosis assay in SCG cells, percentage rescued neurons at 3uM compound concentration after 24 hours; type: functional, Rattus norvegicus
[23] = system: SCG; experiment: Cell activity of JNK inhibitors in neuronal apoptosis assay in SCG cells, percentage rescued neurons at 1uM compound concentration after 48 hours; type: functional, Rattus norvegicus
Outline: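 They were cultured in Leibowitz medium with 5% rat serum, 0.75 µg/mL NGF 7S and arabinosine C 10^-5 M. On day 4, medium was switched to 10 µg/mL anti-NGF antibody without NGF or AraC, with inhibitor in 1% DMSO. After 24 h, cells were refed initial medium minus AraC. After another 24 h, viability was read by MTT (0.5 mg/mL, 30 min, 37 °C), OD 590 nm.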

[24] = biological target: Platelet-derived growth factor receptor beta (Homo sapiens) (UniProt P09619); experiment: Percentage activity of human PDGFR beta in the presence of 10 uM of compound and 10 uM of ATP in comparison with control
[25] = biological target: Insulin-like growth factor 1 receptor (Homo sapiens) (UniProt P08069); experiment: Percentage activity of human IGF-1R in the presence of 10 uM of compound and 10 uM of ATP in comparison with control

Chain of Platelet-derived growth factor receptor beta (Homo sapiens) (P09619 whole entry): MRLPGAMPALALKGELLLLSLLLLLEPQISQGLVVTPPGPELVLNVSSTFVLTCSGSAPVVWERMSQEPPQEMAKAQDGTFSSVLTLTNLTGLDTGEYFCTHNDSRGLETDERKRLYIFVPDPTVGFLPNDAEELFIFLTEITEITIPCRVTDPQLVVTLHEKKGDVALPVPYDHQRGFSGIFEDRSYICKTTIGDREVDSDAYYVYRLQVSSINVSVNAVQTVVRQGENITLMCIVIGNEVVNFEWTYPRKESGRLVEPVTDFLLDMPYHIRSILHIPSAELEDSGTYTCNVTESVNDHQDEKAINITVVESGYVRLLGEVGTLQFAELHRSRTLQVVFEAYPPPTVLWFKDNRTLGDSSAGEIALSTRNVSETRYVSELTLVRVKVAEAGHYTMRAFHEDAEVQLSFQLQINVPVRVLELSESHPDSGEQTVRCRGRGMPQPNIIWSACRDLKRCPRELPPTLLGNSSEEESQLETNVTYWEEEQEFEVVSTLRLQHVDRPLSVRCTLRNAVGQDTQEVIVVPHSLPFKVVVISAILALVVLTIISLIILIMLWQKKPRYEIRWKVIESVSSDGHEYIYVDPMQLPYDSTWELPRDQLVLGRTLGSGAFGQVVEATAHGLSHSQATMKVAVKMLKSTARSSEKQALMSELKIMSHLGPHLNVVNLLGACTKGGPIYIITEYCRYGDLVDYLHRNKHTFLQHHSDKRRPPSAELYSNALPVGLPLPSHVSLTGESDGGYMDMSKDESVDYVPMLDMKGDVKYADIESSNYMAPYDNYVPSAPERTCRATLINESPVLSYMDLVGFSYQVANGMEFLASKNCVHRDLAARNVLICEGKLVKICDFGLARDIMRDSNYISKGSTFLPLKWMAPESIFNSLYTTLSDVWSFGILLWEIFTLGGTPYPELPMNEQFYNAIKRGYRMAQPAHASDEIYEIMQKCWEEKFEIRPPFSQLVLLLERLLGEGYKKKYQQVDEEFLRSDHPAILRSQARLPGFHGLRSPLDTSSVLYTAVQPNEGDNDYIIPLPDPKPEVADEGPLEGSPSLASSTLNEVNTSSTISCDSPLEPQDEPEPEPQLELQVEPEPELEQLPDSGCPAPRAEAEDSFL
Chain of Ribosomal protein S6 kinase alpha-5 (Homo sapiens) (O75582 whole entry, looked up): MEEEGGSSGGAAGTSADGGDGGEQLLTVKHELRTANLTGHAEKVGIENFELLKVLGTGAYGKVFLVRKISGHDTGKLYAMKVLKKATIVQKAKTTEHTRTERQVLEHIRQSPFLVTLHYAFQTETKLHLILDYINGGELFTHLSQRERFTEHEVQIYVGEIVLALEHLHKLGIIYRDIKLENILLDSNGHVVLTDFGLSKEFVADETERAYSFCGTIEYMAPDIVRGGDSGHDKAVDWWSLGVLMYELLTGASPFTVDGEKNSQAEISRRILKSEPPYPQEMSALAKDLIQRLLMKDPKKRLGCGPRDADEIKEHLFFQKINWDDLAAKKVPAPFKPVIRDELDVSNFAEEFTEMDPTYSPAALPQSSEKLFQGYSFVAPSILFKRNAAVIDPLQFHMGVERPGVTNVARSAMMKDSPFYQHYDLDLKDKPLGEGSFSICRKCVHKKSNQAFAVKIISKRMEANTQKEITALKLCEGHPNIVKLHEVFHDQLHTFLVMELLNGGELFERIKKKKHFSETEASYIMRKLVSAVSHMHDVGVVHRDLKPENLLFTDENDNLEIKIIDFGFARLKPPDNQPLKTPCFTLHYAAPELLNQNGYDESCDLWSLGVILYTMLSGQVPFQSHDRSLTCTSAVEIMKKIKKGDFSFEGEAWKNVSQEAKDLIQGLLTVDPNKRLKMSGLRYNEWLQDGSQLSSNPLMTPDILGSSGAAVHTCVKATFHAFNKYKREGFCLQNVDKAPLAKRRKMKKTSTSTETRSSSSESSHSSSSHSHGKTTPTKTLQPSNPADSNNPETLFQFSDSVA
Chain of Inhibitor of nuclear factor kappa-B kinase subunit alpha (Homo sapiens) (O15111 whole entry): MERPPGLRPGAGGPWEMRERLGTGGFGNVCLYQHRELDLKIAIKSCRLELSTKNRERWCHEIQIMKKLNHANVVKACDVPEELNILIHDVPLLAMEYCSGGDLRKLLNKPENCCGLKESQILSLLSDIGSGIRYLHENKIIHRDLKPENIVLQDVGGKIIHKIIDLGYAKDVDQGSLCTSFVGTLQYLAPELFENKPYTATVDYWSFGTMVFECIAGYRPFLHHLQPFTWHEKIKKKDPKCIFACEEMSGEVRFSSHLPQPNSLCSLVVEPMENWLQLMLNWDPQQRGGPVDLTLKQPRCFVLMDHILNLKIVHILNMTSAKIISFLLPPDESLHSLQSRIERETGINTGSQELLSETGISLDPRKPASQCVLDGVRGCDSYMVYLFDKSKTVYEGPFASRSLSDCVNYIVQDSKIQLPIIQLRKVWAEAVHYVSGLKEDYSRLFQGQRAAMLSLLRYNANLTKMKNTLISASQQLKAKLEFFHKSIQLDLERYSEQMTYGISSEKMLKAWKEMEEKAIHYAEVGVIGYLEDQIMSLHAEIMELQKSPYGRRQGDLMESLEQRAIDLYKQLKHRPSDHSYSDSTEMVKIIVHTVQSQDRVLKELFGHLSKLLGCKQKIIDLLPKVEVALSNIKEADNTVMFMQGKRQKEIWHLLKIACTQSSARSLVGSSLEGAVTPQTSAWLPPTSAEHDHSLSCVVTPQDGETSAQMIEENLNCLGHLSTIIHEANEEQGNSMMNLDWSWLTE
Chain of 3-phosphoinositide-dependent protein kinase 1 (Homo sapiens) (O15530 whole entry): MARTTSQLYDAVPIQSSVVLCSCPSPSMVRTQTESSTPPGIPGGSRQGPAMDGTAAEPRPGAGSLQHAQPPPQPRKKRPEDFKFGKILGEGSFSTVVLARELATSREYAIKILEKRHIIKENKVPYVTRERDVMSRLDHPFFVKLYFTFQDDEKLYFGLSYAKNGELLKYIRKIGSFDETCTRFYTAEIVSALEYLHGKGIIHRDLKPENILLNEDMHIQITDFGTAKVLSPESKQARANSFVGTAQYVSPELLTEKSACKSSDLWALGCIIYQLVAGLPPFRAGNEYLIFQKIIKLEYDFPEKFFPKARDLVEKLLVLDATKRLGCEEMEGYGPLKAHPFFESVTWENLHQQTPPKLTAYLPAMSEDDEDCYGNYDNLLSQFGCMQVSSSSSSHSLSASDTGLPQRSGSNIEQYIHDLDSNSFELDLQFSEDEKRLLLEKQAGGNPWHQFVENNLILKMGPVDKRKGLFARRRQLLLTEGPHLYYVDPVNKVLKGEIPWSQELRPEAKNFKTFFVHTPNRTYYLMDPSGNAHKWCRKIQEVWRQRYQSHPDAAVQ
Chain of Protein kinase C eta type (Homo sapiens) (P24723 whole entry): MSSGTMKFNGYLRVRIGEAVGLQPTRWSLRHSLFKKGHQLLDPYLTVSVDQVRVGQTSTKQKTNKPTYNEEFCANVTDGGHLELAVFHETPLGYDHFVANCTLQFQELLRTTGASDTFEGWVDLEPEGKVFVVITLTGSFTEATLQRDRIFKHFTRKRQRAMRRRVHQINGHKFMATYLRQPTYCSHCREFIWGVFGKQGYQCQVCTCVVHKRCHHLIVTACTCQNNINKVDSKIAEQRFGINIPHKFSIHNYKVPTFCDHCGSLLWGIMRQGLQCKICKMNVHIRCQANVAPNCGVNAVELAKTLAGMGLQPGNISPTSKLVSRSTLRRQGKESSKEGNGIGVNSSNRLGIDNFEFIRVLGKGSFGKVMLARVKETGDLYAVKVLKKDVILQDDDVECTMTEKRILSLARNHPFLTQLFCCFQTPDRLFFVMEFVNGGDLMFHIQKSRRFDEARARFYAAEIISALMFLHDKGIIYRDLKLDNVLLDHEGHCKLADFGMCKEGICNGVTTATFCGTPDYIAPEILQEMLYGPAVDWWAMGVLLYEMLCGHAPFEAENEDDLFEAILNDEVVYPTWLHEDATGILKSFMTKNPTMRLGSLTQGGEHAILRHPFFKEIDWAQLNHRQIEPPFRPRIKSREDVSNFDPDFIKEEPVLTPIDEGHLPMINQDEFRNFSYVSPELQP
Chain of Mitogen-activated protein kinase 13 (Homo sapiens) (O15264 whole entry): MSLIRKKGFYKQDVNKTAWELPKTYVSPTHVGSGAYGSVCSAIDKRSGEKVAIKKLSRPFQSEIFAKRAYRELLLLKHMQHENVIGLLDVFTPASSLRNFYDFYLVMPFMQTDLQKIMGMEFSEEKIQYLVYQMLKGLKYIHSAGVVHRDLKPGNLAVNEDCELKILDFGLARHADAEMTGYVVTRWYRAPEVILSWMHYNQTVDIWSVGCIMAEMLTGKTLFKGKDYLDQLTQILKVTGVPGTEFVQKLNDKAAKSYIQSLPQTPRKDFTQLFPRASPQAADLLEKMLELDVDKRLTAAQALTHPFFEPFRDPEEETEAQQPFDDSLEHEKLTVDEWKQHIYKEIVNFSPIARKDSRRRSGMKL
Chain of Inhibitor of nuclear factor kappa-B kinase subunit beta (Homo sapiens) (O14920 whole entry): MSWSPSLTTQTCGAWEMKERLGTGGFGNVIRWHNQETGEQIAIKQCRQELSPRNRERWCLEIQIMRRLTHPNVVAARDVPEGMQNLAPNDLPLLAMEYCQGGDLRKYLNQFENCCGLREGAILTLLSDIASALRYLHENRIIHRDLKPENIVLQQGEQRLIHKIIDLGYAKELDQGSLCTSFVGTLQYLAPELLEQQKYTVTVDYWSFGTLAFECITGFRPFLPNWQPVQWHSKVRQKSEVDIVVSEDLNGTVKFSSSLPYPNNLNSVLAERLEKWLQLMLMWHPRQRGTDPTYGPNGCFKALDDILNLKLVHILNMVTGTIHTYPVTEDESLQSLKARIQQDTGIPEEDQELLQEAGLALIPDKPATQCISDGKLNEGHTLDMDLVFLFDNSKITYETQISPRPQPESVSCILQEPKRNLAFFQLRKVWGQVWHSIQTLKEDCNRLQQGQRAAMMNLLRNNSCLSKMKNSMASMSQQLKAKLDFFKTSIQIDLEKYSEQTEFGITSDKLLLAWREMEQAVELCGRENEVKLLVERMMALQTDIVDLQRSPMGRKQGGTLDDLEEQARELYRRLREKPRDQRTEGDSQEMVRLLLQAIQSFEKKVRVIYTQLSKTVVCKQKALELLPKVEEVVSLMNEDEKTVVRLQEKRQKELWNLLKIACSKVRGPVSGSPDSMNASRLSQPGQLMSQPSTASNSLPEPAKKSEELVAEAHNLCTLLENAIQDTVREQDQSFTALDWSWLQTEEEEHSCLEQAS

- Activity [1]: 106%
- Activity [2]: 75%
- Activity [3]: 98%
- Activity [4]: 92%
- Activity [5]: 86%
- Activity [6]: 95%
- Activity [7]: 75%
- Activity [8]: 101%
- Activity [9]: 74%
- IC50 [10]: 650 nM
- Activity [11]: 100%
- Activity [12]: 94%
- Activity [13]: 76%
- Activity [14]: 102%
- Activity [15]: 121%
- Activity [16]: 103%
- Activity [17]: 103%
- Activity [18]: 61%
- Activity [19]: 134%
- Activity [20]: 96%
- Activity [24]: 91%
- Activity [25]: 108%
Compound: O=C(NCc1ccc(S(=O)(=O)N2CCC(n3nnc4ccccc43)CC2)s1)c1ccc(Cl)cc1
- Rescued neurons [21]: 27.3%
- Rescued neurons [22]: 22.9%
- Rescued neurons [23]: 2.2%
